Data taken from ChEMBL document CHEMBL1123066, “N alpha-(diphenoxyphosphoryl)-L-alanyl-L-proline, N alpha-[bis (4-nitrophenoxy)phosphoryl]-L-alanyl-L-proline, and N alpha-[ (2-phenylethyl)phenoxyphosphoryl]-L-alanyl-L-proline: releasers of potent inhibitors of angiotensin converting enzyme at physiological pH and temperature” (J Med Chem, 1985).
pIC50, pKi: −log10 of the molar value.

Assays:
[1] = molecular target: T1, Angiotensin-converting enzyme (Oryctolagus cuniculus, UniProt P12822); test: Inhibition of Angiotensin I converting enzyme from rabbit lungs at pH 7.5
T1 sequence (P12822 whole entry): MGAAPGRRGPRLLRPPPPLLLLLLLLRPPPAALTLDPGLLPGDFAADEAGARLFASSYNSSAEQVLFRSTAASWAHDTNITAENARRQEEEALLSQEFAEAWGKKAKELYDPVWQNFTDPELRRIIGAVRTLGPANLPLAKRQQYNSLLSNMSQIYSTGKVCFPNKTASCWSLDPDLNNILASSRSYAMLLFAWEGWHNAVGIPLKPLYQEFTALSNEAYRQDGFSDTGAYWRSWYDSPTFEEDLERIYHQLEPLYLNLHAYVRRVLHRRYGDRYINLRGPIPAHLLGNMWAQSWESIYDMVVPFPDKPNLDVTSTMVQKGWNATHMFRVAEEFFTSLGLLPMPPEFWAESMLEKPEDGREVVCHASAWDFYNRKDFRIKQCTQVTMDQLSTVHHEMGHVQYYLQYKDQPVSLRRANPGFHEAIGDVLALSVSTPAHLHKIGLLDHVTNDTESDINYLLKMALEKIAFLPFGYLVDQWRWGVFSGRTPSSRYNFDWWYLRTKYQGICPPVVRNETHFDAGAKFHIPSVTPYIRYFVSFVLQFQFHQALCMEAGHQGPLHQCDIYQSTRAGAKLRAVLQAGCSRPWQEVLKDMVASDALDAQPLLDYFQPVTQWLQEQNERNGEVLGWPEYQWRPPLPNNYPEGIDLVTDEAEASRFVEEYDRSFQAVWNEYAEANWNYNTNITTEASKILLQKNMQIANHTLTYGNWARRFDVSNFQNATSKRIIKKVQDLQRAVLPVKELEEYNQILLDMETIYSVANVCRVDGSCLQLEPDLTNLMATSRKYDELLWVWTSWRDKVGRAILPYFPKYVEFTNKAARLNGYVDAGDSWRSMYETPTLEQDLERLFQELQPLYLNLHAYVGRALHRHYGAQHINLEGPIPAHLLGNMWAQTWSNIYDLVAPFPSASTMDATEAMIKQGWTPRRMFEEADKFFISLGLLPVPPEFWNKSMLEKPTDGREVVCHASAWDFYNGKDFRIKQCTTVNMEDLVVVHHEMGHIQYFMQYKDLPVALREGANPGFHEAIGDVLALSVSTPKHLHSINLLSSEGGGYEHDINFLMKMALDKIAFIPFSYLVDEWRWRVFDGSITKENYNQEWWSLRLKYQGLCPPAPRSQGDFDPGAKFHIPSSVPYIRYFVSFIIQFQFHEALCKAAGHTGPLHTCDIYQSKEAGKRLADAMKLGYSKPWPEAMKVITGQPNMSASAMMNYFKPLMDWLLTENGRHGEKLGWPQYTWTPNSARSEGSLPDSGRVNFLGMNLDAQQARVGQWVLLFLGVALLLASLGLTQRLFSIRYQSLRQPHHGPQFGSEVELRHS

[2] = Rate constant was evaluated for the loss of 1 mol of phenol at the pH 7.5 in the presence of phosphate buffer; assay type: ADME
Method in brief: (§1)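 Ester hydrolysis at pH 7.5 and 37 °C in 100 mM Tris or phosphate buffer with 300 mM NaCl, no enzyme. Phenol release (about 1 mM ester) followed at 275 nm, Δε 1375 M⁻¹cm⁻¹. 4-Nitrophenol release (about 10 μM ester) followed at 400 nm, Δε 12500 M⁻¹cm⁻¹. Starting concentrations checked by full hydrolysis in 6 N HCl at 110 °C. First-order rate constants and half-times derived.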

[3] = Rate constant was evaluated for the loss of 1 mol of phenol at the pH 7.5 in the presence of Tris buffer; assay type: ADME; method in brief: as §1
[4] = The half-life period was evaluated for the loss of 1 mol of phenol at the pH 7.5 in the presence of phosphate buffer; assay type: ADME; method in brief: as §1
[5] = Inhibitory potency was evaluated against angiotensin converting enzyme at the pH 7.5; assay type: ADME
[6] = The half-life period was evaluated for the loss of 1 mol of phenol at the pH 7.5 in the presence of Tris buffer; assay type: ADME; method in brief: as §1
[7] = Half life against hydrolysis at P-N bond; assay type: ADME
Method in brief: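 P–N cleavage measured in pH 7.5 phosphate buffer at 37 °C. Free Ala-Pro primary amine determined by fluorescamine assay over the hydrolysis time course. Observed rate constant and half-time derived.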

[8] = molecular target: T1, Angiotensin-converting enzyme; test: Inhibitory constant was evaluated against Angiotensin I converting enzyme from rabbit lungs
[9] = Inhibitory potency was evaluated against angiotensin converting enzyme at the pH 7.5 in the presence of Tris phosphate buffer, 300 mM in NaCl; assay type: ADME
[10] = molecular target: T1, Angiotensin-converting enzyme; test: Inhibitory constant was evaluated against Angiotensin I converting enzyme from rabbit lungs at pH 8
[11] = molecular target: T1, Angiotensin-converting enzyme; test: Inhibitory constant was evaluated against Angiotensin I converting enzyme from rabbit lungs at pH 8 in TRIS phosphate/borate buffer
[12] = molecular target: T1, Angiotensin-converting enzyme; test: Binding affinity against Angiotensin I converting enzyme
[13] = Rate constant was evaluated for the loss of 2 mol of phenol at the pH 7.5 in the presence of Tris buffer; assay type: ADME; method in brief: as §1
[14] = The half-life period was evaluated for the loss of 2 mol of phenol at the pH 7.5 in the presence of phosphate buffer; assay type: ADME; method in brief: as §1
[15] = The half-life period was evaluated for the loss of 2 mol of phenol at the pH 7.5 in the presence of Tris buffer; assay type: ADME; method in brief: as §1
[16] = Rate constant was evaluated for the loss of 2 mol of phenol at the pH 7.5 in the presence of phosphate buffer; assay type: ADME; method in brief: as §1
[17] = molecular target: T1, Angiotensin-converting enzyme; test: Inhibitory activity against Angiotensin I converting enzyme was evaluated

SMILES | pKi [1] | Rate constant [2] [h⁻¹] | Rate constant [3] [h⁻¹] | half-life [4] [h] | half-life [6] [h] | further results
C[C@H](NP(=O)(Oc1ccccc1)Oc1ccccc1)C(=O)N1CCC[C@H]1C(=O)O | 4.38 | 0.0012 | 0.0013 | 576 | 528 | half-life [5]: 384 h
C[C@H](NP(=O)([O-])[O-])C(=O)N1CCC[C@H]1C(=O)[O-].[K+].[K+].[K+] | 8.85 |  |  |  |  | half-life [7]: 2.2 h; pIC50 [8]: 6.15
C[C@H](NP(=O)(CCc1ccccc1)Oc1ccccc1)C(=O)N1CCC[C@H]1C(=O)O (stereo partly drawn) | 4.26 | 0.001 | 0.0014 | 744 | 504 | half-life [9]: 912 h
C[C@H](NP(=O)(O)OCc1ccccc1)C(=O)N1CCC[C@H]1C(=O)O | 8.92 |  |  |  |  | 
C[C@H](NP(=O)(O)Oc1ccccc1)C(=O)N1CCC[C@H]1C(=O)O | 8.10 |  |  |  |  | pIC50 [10]: 6.05; pIC50 [11]: 1.30
C[C@H](NP(=O)(O)Oc1ccc([N+](=O)[O-])cc1)C(=O)N1CCC[C@H]1C(=O)O | 7.74 |  |  |  |  | pKi [12]: 7.74
C[C@H](NP(=O)(Oc1ccc([N+](=O)[O-])cc1)Oc1ccc([N+](=O)[O-])cc1)C(=O)N1CCC[C@H]1C(=O)O | 6.10 | 0.34 | 0.2 | 2 | 3.4 | Rate constant [13]: 0.025 h⁻¹; half-life [14]: 22 h; half-life [15]: 29 h; Rate constant [16]: 0.031 h⁻¹; half-life [9]: 4 h
C[C@H](NP(=O)(O)CCc1ccccc1)C(=O)N1CCC[C@H]1C(=O)O | 9.30 |  |  |  |  | pIC50 [17]: 8.15
